Laboratory results as given in ChEMBL document CHEMBL5058577, “EUbOPEN Chemogenomics Library 2 (Multiplex)” (2022).

Test system: U2OS
Assay: Multiplex assay against U2OS
Type: toxicity, cell-based
Settings: human
Summary of the method: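 Values for tubulin, mitochondrial-mass and membrane-permeability phenotypes are per cents of cells with healthy nuclei. These cells were identified by CellPathfinder machine-learning gating of live cells that had been stained at seeding with Hoechst33342, BioTracker Green Microtubule Cytoskeleton Dye, MitoTracker Red and Annexin V Alexa Fluor 680 and imaged on a CQ1 microscope at 37°C and 5% CO2 after compound addition. The gating first set Hoechst high-intensity objects apart from normal cells, then split normal cells into healthy, pyknosed or fragmented nuclei, and pyknosed cells into mitotic or apoptotic.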

[1] = 12 h, 1 µM, compound concentration 1 uM, replicate 1
[2] = 12 h, 1 µM, compound concentration 1 uM, replicate 2
[3] = 12 h, 10 µM, compound concentration 10 uM, replicate 1
[4] = 12 h, 10 µM, compound concentration 10 uM, replicate 2
[5] = 24 h, 1 µM, compound concentration 1 uM, replicate 1
[6] = 24 h, 1 µM, compound concentration 1 uM, replicate 2
[7] = 24 h, 10 µM, compound concentration 10 uM, replicate 1
[8] = 24 h, 10 µM, compound concentration 10 uM, replicate 2
[9] = 48 h, 1 µM, compound concentration 1 uM, replicate 1
[10] = 48 h, 1 µM, compound concentration 1 uM, replicate 2
[11] = 48 h, 10 µM, compound concentration 10 uM, replicate 1
[12] = 48 h, 10 µM, compound concentration 10 uM, replicate 2

For `O=C(O)c1cc2ccccc2c(Cc2c(O)c(C(=O)O)cc3ccccc23)c1O` [PAMOIC ACID], the “Population Apoptotic (%)” value [1] was 85%, the “Population Fragmented Nuclei (%)” value [1] was 23% and the “Population Healthy Nuclei (%)” value [1] was 68%. For the same compound, the “Population Hoechst High Intensity Objects (%)” value [1] was 1%, the “Population Membrane Permeable-Phenotype (%)” value [1] was 2% and the “Population Mitochondria Different-Phenotype (%)” value [1] was 0%. For the same compound, the “Population Mitotic Cells (%)” value [1] was 15%, the “Population Normal (%)” value [1] was 98% and the “Population Pyknosed Nuclei (%)” value [1] was 8%. The “Population Tubulin-Different-Phenotype (%)” value [1] was 0%, the “Total Cell Count” value [1] was 246 and the “Population Apoptotic (%)” value [2] was 50%. The “Population Fragmented Nuclei (%)” value [2] was 15%, the “Population Healthy Nuclei (%)” value [2] was 73% and the “Population Hoechst High Intensity Objects (%)” value [2] was 0%. For the same compound, the “Population Membrane Permeable-Phenotype (%)” value [2] was 12%, the “Population Mitochondria Different-Phenotype (%)” value [2] was 6% and the “Population Mitotic Cells (%)” value [2] was 50%. The “Population Normal (%)” value [2] was 100%, the “Population Pyknosed Nuclei (%)” value [2] was 11% and the “Population Tubulin-Different-Phenotype (%)” value [2] was 13%. The “Total Cell Count” value [2] was 109, the “Population Apoptotic (%)” value [3] was 75% and the “Population Fragmented Nuclei (%)” value [3] was 19%. The “Population Healthy Nuclei (%)” value [3] was 75%, the “Population Hoechst High Intensity Objects (%)” value [3] was 2% and the “Population Membrane Permeable-Phenotype (%)” value [3] was 6%. The “Population Mitochondria Different-Phenotype (%)” value [3] was 1%, the “Population Mitotic Cells (%)” value [3] was 25% and the “Population Normal (%)” value [3] was 97%. The “Population Pyknosed Nuclei (%)” value [3] was 4%, the “Population Tubulin-Different-Phenotype (%)” value [3] was 4% and the “Total Cell Count” value [3] was 259. For the same compound, the “Population Apoptotic (%)” value [4] was 87%, the “Population Hoechst High Intensity Objects (%)” value [4] was 0% and the “Population Membrane Permeable-Phenotype (%)” value [4] was 5%. For the same compound, the “Population Mitochondria Different-Phenotype (%)” value [4] was 3%, the “Population Mitotic Cells (%)” value [4] was 12% and the “Population Normal (%)” value [4] was 100%. For the same compound, the “Population Pyknosed Nuclei (%)” value [4] was 5%, the “Population Tubulin-Different-Phenotype (%)” value [4] was 2% and the “Total Cell Count” value [4] was 140. The “Population Apoptotic (%)” value [5] was 92%, the “Population Fragmented Nuclei (%)” value [5] was 18% and the “Population Healthy Nuclei (%)” value [5] was 72%. The “Population Hoechst High Intensity Objects (%)” value [5] was 1%, the “Population Membrane Permeable-Phenotype (%)” value [5] was 2% and the “Population Mitochondria Different-Phenotype (%)” value [5] was 0%. The “Population Mitotic Cells (%)” value [5] was 8%, the “Population Normal (%)” value [5] was 98% and the “Population Pyknosed Nuclei (%)” value [5] was 8%. The “Population Tubulin-Different-Phenotype (%)” value [5] was 1%, the “Total Cell Count” value [5] was 288 and the “Population Apoptotic (%)” value [6] was 76%. The “Population Fragmented Nuclei (%)” value [6] was 20%, the “Population Healthy Nuclei (%)” value [6] was 70% and the “Population Hoechst High Intensity Objects (%)” value [6] was 0%. For the same compound, the “Population Membrane Permeable-Phenotype (%)” value [6] was 11%, the “Population Mitochondria Different-Phenotype (%)” value [6] was 2% and the “Population Mitotic Cells (%)” value [6] was 23%. For the same compound, the “Population Normal (%)” value [6] was 99%, the “Population Pyknosed Nuclei (%)” value [6] was 9% and the “Population Tubulin-Different-Phenotype (%)” value [6] was 7%. For the same compound, the “Total Cell Count” value [6] was 139, the “Population Apoptotic (%)” value [7] was 82% and the “Population Fragmented Nuclei (%)” value [7] was 17%. The “Population Healthy Nuclei (%)” value [7] was 76%, the “Population Hoechst High Intensity Objects (%)” value [7] was 3% and the “Population Membrane Permeable-Phenotype (%)” value [7] was 5%. The “Population Mitochondria Different-Phenotype (%)” value [7] was 2%, the “Population Mitotic Cells (%)” value [7] was 17% and the “Population Normal (%)” value [7] was 96%. The “Population Pyknosed Nuclei (%)” value [7] was 5%, the “Population Tubulin-Different-Phenotype (%)” value [7] was 3% and the “Total Cell Count” value [7] was 314. The “Population Apoptotic (%)” value [8] was 90%, the “Population Fragmented Nuclei (%)” value [8] was 13% and the “Population Healthy Nuclei (%)” value [8] was 79%. For the same compound, the “Population Hoechst High Intensity Objects (%)” value [8] was 1%, the “Population Membrane Permeable-Phenotype (%)” value [8] was 7% and the “Population Mitochondria Different-Phenotype (%)” value [8] was 3%. For the same compound, the “Population Mitotic Cells (%)” value [8] was 9%, the “Population Normal (%)” value [8] was 98% and the “Population Pyknosed Nuclei (%)” value [8] was 6%. For the same compound, the “Population Tubulin-Different-Phenotype (%)” value [8] was 7%, the “Total Cell Count” value [8] was 163 and the “Population Apoptotic (%)” value [9] was 83%. For the same compound, the “Population Fragmented Nuclei (%)” value [9] was 16%, the “Population Healthy Nuclei (%)” value [9] was 74% and the “Population Hoechst High Intensity Objects (%)” value [9] was 1%. The “Population Membrane Permeable-Phenotype (%)” value [9] was 2%, the “Population Mitochondria Different-Phenotype (%)” value [9] was 1% and the “Population Mitotic Cells (%)” value [9] was 16%. The “Population Normal (%)” value [9] was 98%, the “Population Pyknosed Nuclei (%)” value [9] was 9% and the “Population Tubulin-Different-Phenotype (%)” value [9] was 2%. For the same compound, the “Total Cell Count” value [9] was 469, the “Population Apoptotic (%)” value [10] was 90% and the “Population Fragmented Nuclei (%)” value [10] was 11%. For the same compound, the “Population Healthy Nuclei (%)” value [10] was 76%, the “Population Hoechst High Intensity Objects (%)” value [10] was 2% and the “Population Membrane Permeable-Phenotype (%)” value [10] was 9%. The “Population Mitochondria Different-Phenotype (%)” value [10] was 3%, the “Population Mitotic Cells (%)” value [10] was 10% and the “Population Normal (%)” value [10] was 97%. The “Population Pyknosed Nuclei (%)” value [10] was 11%, the “Population Tubulin-Different-Phenotype (%)” value [10] was 5% and the “Total Cell Count” value [10] was 177. For the same compound, the “Population Apoptotic (%)” value [11] was 96%, the “Population Fragmented Nuclei (%)” value [11] was 15% and the “Population Healthy Nuclei (%)” value [11] was 77%. For the same compound, the “Population Hoechst High Intensity Objects (%)” value [11] was 3%, the “Population Membrane Permeable-Phenotype (%)” value [11] was 5% and the “Population Mitochondria Different-Phenotype (%)” value [11] was 1%. For the same compound, the “Population Mitotic Cells (%)” value [11] was 3%, the “Population Normal (%)” value [11] was 96% and the “Population Pyknosed Nuclei (%)” value [11] was 6%. The “Population Tubulin-Different-Phenotype (%)” value [11] was 4%, the “Total Cell Count” value [11] was 455 and the “Population Apoptotic (%)” value [12] was 89%. The “Population Fragmented Nuclei (%)” value [12] was 20%, the “Population Healthy Nuclei (%)” value [12] was 66% and the “Population Hoechst High Intensity Objects (%)” value [12] was 0%. For the same compound, the “Population Membrane Permeable-Phenotype (%)” value [12] was 6%, the “Population Mitochondria Different-Phenotype (%)” value [12] was 2% and the “Population Mitotic Cells (%)” value [12] was 10%. The “Population Normal (%)” value [12] was 99%, the “Population Pyknosed Nuclei (%)” value [12] was 13% and the “Population Tubulin-Different-Phenotype (%)” value [12] was 2%. For the same compound, the “Total Cell Count” value [12] was 218.
